Holding throughout (type): functional, cell-based
For one test, the target named is P2Y purinoceptor 1 (Homo sapiens, UniProt P47900). Briefly: Agonist activity evaluated as change in the level of cytosolic calcium in 1321N astrocytoma cells infected with a retrovirus encoding the human P2Y1 receptor at 100 uM; IA is inactive.
Test [1] addresses T1, P2Y purinoceptor 2 (Homo sapiens, UniProt P41231). Briefly: Agonist activity evaluated as change in the level of cytosolic calcium in 1321N astrocytoma cells infected with a retrovirus encoding the human P2Y2 receptor.
In test [2] the target is T2, P2Y purinoceptor 4 (Homo sapiens, UniProt P51582). Briefly: Agonist activity evaluated as change in the level of cytosolic calcium in 1321N astrocytoma cells infected with a retrovirus encoding the human P2Y4 receptor.
For a further test, the target named is P2Y purinoceptor 6 (Homo sapiens, UniProt Q15077). Briefly: Agonist activity evaluated as change in the level of cytosolic calcium in 1321N astrocytoma cells infected with a retrovirus encoding the human P2Y6 receptor. A digest of the protocol: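 Cells grown to confluence, then loaded with Fluo-3 AM (2.5 μM final) for 60 min at 25 °C in buffer (mM: KCl 10.0, NaCl 118, CaCl2 2.5, MgCl2 1.0, HEPES 20, glucose 10; pH 7.4). Dye washed off. Activation read as change in fluorescence intensity on FLIPR (cytosolic calcium mobilization). Agonist potency given as EC50.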

Test [3] concerns the target T1, P2Y purinoceptor 2. Briefly: Agonist activity evaluated as change in the level of cytosolic calcium in 1321N astrocytoma cells infected with a retrovirus encoding the human P2Y2 receptor at 100 uM; IA is inactive.
Test [4] has as its target T2, P2Y purinoceptor 4. Briefly: Agonist activity evaluated as change in the level of cytosolic calcium in 1321N astrocytoma cells infected with a retrovirus encoding the human P2Y4 receptor at 100 uM; IA is inactive.

P2Y purinoceptor 1, sequence (P47900 whole entry): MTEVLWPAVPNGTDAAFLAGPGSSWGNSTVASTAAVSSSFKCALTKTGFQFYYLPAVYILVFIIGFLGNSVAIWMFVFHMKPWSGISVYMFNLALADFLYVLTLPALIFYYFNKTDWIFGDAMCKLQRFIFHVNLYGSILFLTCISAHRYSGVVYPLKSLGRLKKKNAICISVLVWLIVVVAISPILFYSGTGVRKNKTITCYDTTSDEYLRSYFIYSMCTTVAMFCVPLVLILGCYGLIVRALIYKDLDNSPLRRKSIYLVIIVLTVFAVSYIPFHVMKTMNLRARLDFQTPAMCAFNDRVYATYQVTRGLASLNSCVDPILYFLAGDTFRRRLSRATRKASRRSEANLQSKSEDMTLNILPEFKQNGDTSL
T2 sequence (P51582 whole entry): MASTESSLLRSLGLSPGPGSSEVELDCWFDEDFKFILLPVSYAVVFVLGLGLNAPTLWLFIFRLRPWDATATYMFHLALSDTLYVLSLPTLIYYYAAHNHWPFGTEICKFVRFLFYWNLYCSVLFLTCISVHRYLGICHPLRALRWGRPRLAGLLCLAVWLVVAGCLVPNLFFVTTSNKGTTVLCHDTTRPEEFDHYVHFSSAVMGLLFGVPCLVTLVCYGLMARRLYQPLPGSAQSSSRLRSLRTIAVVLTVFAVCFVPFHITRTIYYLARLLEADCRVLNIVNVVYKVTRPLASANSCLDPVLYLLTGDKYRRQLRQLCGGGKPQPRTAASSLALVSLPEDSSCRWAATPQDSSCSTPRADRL
T1 sequence (P41231 whole entry): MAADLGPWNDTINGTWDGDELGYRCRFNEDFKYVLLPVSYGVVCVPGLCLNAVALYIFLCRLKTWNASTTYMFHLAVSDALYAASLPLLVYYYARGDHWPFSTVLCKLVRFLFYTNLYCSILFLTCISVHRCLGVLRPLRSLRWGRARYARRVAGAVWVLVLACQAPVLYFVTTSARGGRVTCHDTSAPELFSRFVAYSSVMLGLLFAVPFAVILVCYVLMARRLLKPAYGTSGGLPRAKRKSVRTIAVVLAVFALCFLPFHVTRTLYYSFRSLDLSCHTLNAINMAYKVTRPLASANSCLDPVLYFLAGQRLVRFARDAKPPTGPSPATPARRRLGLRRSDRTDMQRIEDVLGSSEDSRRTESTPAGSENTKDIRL
P2Y purinoceptor 6, sequence (Q15077 whole entry): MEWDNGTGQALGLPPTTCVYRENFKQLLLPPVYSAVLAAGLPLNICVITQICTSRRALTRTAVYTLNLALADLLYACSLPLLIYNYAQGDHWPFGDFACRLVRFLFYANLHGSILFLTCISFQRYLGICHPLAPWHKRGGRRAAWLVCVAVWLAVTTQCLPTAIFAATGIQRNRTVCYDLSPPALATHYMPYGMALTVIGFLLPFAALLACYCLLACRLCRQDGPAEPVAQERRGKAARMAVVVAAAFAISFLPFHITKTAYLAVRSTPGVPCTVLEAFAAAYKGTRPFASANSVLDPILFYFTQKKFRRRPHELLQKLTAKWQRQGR

Turning to `O=c1ccn([C@@H]2O[C@H](COP(=O)(O)OP(=O)(O)OP(=O)(O)OC[C@@H]3O[C@H](n4ccc(=O)[nH]c4=O)[C@@H](O)[C@H]3O)[C@@H](O)[C@H]2O)c(=O)[nH]1`, the 50% effective concentration (EC50) entry on P2Y purinoceptor 1 was “Not Active”; on P2Y purinoceptor 2 [1] it was 22 µM; on P2Y purinoceptor 4 [2], over 100 µM; at P2Y purinoceptor 6 it was 0.2 µM.
Regarding `O=c1ccn([C@@H]2O[C@H](COP(=O)(O)OP(=O)(O)OP(=O)(O)OP(=O)(O)OC[C@@H]3O[C@H](n4ccc(=O)[nH]c4=O)[C@@H](O)[C@H]3O)[C@@H](O)[C@H]2O)c(=O)[nH]1`, the values for the EC50 result at P2Y purinoceptor 1, at P2Y purinoceptor 4 [2] and at P2Y purinoceptor 6 were “Not Active”, 0.4 µM and 20 µM, respectively.
As to `O=c1ccn([C@@H]2O[C@H](COP(=O)(O)OP(=O)(O)OP(=O)(O)OP(=O)(O)OP(=O)(O)OP(=O)(O)OP(=O)(O)OC[C@@H]3O[C@H](n4ccc(=O)[nH]c4=O)[C@@H](O)[C@H]3O)[C@@H](O)[C@H]2O)c(=O)[nH]1`, the EC50 result on P2Y purinoceptor 1 was “Not Active”; on P2Y purinoceptor 2 [1], 8.4 µM; at P2Y purinoceptor 4 [2], over 30 µM; on P2Y purinoceptor 6 it was over 100 µM.
Consider `O=c1ccn([C@@H]2O[C@H](COP(=O)(O)OP(=O)(O)OP(=O)(O)OP(=O)(O)OP(=O)(O)OC[C@@H]3O[C@H](n4ccc(=O)[nH]c4=O)[C@@H](O)[C@H]3O)[C@@H](O)[C@H]2O)c(=O)[nH]1`, for which the EC50 result at P2Y purinoceptor 1 is “Not Active”; at P2Y purinoceptor 2 [1], 5.6 µM; on P2Y purinoceptor 4 [2] it was over 20 µM; on P2Y purinoceptor 6, over 30 µM.
`O=c1ccn([C@@H]2O[C@H](COP(=O)(O)OP(=O)(O)OP(=O)(O)OP(=O)(O)OP(=O)(O)OP(=O)(O)OC[C@@H]3O[C@H](n4ccc(=O)[nH]c4=O)[C@@H](O)[C@H]3O)[C@@H](O)[C@H]2O)c(=O)[nH]1`: the EC50 entry is “Not Active” on P2Y purinoceptor 1, 9.8 µM at P2Y purinoceptor 2 [1], over 30 µM at P2Y purinoceptor 4 [2] and over 30 µM at P2Y purinoceptor 6.
As to `O=c1ccn([C@@H]2O[C@H](COP(=O)(O)OP(=O)(O)OC[C@@H]3O[C@H](n4ccc(=O)[nH]c4=O)[C@@H](O)[C@H]3O)[C@@H](O)[C@H]2O)c(=O)[nH]1`, the EC50 result at P2Y purinoceptor 1 was “Not Active”; on P2Y purinoceptor 2 [3], “Not Active”; on P2Y purinoceptor 4 [4], “Not Active”; on P2Y purinoceptor 6 it was over 30 µM.
In the case of `O=c1ccn([C@@H]2O[C@H](COP(=O)(O)OP(=O)(O)OP(=O)(O)O)[C@@H](O)[C@H]2O)c(=O)[nH]1` [URIDINE TRIPHOSPHATE], the EC50 entry is “Not Active” at P2Y purinoceptor 1, 0.03 µM on P2Y purinoceptor 2 [1], 0.1 µM on P2Y purinoceptor 4 [2] and over 10 µM on P2Y purinoceptor 6.
For `O=c1ccn([C@@H]2O[C@H](COP(=O)(O)OP(=O)(O)O)[C@@H](O)[C@H]2O)c(=O)[nH]1` [URIDINE_DIPHOSPHATE], the EC50 result at P2Y purinoceptor 1 is “Not Active”; at P2Y purinoceptor 2 [1], over 10 µM; on P2Y purinoceptor 4 [4] it was “Not Active”; at P2Y purinoceptor 6 it was 0.1 µM.
